In data set [1] the test system is PC-12. The data set is described as follows: Radical scavenging activity in rat PC12 cells assessed as inhibition of nitric oxide radical-induced cell damage by MTT assay. The format is functional, cell-based. A digest of the protocol:
(§1)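 PC12 cells grown in DMEM with 10% heat-inactivated horse serum, 5% FBS and 1.0 mM pyruvate at 37 °C, 5% CO2. Seeded at 20,000 cells/well on poly-L-lysine and attached 24 h. Pretreated 1 h with 12.5–200 µM compound. Damage induced by SNP 2 mM for 2 h (NO), H2O2 1 mM for 1 h, or H2O2 1 mM/Fe(II) 30 µM for 1 h (·OH). Media replaced, cells incubated 14 h, survival measured by MTT.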
(In general: Tetrazolium dyes change colour on reduction, which living cells bring about.)

Data set [2] has as its system Aorta. The data set is described as follows: Nitric oxide radical scavenging activity in rat aortic strip assessed as inhibition of acetylcholine-induced vasorelaxation at 100 uM. The format is functional, tissue-based.
For data set [3], the system named is Aorta. Kind of data set: Nitric oxide radical scavenging activity in rat aortic strip assessed as inhibition of acetylcholine-induced vasorelaxation at 1 uM. The format is functional, tissue-based.
Data set [4] deals with PC-12. Kind of data set: Radical scavenging activity in rat PC12 cells assessed as inhibition of hydrogen peroxide radical-induced cell damage by MTT assay. The format is functional, cell-based. Put shortly: as §1
The test system of data set [5] is Aorta. Kind of data set: Nitric oxide radical scavenging activity in rat aortic strip assessed as inhibition of acetylcholine-induced vasorelaxation at 10 uM. The format is functional, tissue-based.
In data set [6] the test system is PC-12. Kind of data set: Radical scavenging activity in rat PC12 cells assessed as inhibition of hydroxyl radical-induced cell damage by MTT assay. The format is functional, cell-based. A digest of the protocol: as §1
Data set [7] is described as follows: Aqueous stability assessed as decomposition time at pH 7.4. The format is physicochemical. The conditions noted are these: buffer. Put shortly: (§2)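 Each sample dissolved in aqueous solution at pH 2.0, 7.4 or 11.5 (final 10^-2 mM) and held at room temperature for up to 200 h. Decomposition followed by TLC (CHCl3/CH3OH, 20:1). Value is the time at which decomposition appeared.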

The nature of data set [8]: Aqueous stability assessed as decomposition time at pH 2.0. The format is physicochemical. The conditions noted are these: buffer. A digest of the protocol:
as §2

Data set [9] can be described thus: Aqueous stability assessed as decomposition time at pH 11.5. The data set is classed as physicochemical. The conditions noted are these: buffer. A digest of the protocol:
as §2

In data set [10] the test system is Rattus norvegicus. The data set is described as follows: Antithrombotic activity in Wistar rat assessed as dry thrombus weight at 5 umol/kg.
The test system of data set [11] is Blood. The data set is described as follows: Inhibition of 0.1 uM platelet activating factor-induced platelet aggregation in rabbit blood. The format is functional, Oryctolagus cuniculus. Put shortly: (§3)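 Platelet-rich plasma made by centrifuging normal rabbit blood anticoagulated with sodium citrate (3.8% final). Platelets adjusted to 2×10^5/µl with autologous plasma. Aggregation induced by PAF or ADP (final 10^-5–10^-7 M) and read by turbidimetry in an aggregometer. Maximal aggregation rate (Am%) taken as peak height of the curve.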

Data set [12] has as its system Blood. Kind of data set: Inhibition of 1 uM adenosine diphosphate-induced platelet aggregation in rabbit blood. The data set is classed as functional, Oryctolagus cuniculus. A digest of the protocol:
as §3

The test system of data set [13] is Blood. The data set is described as follows: Inhibition of 0.1 uM adenosine diphosphate-induced platelet aggregation in rabbit blood. The data set is classed as functional, Oryctolagus cuniculus. Put shortly:
as §3

Data set [14] relates to Blood. The data set is described as follows: Inhibition of 1 uM platelet activating factor-induced platelet aggregation in rabbit blood. The format is functional, Oryctolagus cuniculus. Put shortly: as §3
Data set [15] concerns Blood. The data set is described as follows: Inhibition of 10 uM adenosine diphosphate-induced platelet aggregation in rabbit blood. The data set is classed as functional, Oryctolagus cuniculus. Put shortly:
as §3

Data set [16] concerns Blood. Kind of data set: Inhibition of 10 uM platelet activating factor-induced platelet aggregation in rabbit blood. The data set is classed as functional, Oryctolagus cuniculus. A digest of the protocol:
as §3

Data set [17] concerns Rattus norvegicus. The data set is described as follows: Antithrombotic activity in Wistar rat assessed as wet thrombus weight at 5 umol/kg. The format is functional. A digest of the protocol:
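Male Wistar rats (250–300 g) anesthetized with pentobarbital sodium (80.0 mg/kg, ip). The right carotid artery and left jugular vein were cannulated via a polyethylene tube containing a thread, filled with NS or compound dissolved in NS (vehicle NS). Blood shunted 15 min. The thread was weighed wet, then after 2 weeks in a desiccator weighed dry. n = 10, ANOVA.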

The structures appear in SMILES notation. Where a SMILES comes first, the peptide text is derived from it. The star is where a group is joined. X2 = CC1(C)N(O)C(c2ccc(OCC(=O)*)cc2)=[N+]([O-])C1(C)C Bounds are passed on as bounds.

Broadly, the EC50 is the concentration that produces a half-maximal response. Broadly, the inhibition is the relative decrease from the control value, in per cent. Consider `CC(C)(C)OC(=O)N[C@@H](CCCNC(=N)NC(=O)COc1ccc(C2=[N+]([O-])C(C)(C)C(C)(C)N2O)cc1)C(=O)O`, for which the EC50 came to 93 µM in data set [1], 32.4 µM in data set [4] and 102 µM in [6]. The inhibition was 95% in [2], 24.1% in data set [3] and 71.2% in [5].

Regarding `CC1(C)N(O)C(c2ccc([N+](=O)[O-])cc2)=[N+]([O-])C1(C)C`, the inhibition in [2] is 98%; in data set [5], 71.3%. Besides, the Time in [7], in [8] and in [9] was more than 200 h in each case.

Take `N[C@@H](CCC(=O)O)C(=O)N[C@@H](CS)C(=O)NCC(=O)O` (H-Glu-Cys-Gly-OH): the inhibition in [2] was 9.2%; in data set [3], 3.2%; in data set [5], 5.2%.

Turning to `CC1(C)N(O)C(c2ccc(OCC(=O)NCCCC[C@H](N)C(=O)O)cc2)=[N+]([O-])C1(C)C`, the results for the EC50 in data set [1], in data set [4] and in [6] were 90.6 µM, 29.9 µM and 98.8 µM, respectively. The inhibition in data set [2] stood at 98.6%; in data set [3], 25.4%; in [5] it was 72.3%.

Regarding `CC1(C)N(O)C(CCl)=[N+]([O-])C1(C)C`, the inhibition in data set [2] was 25%; in data set [3], 1.6%; in data set [5], 7.7%. For the same compound, the results for the Time in data set [7], in [8] and in [9] were 18 h, 2 h and 2.5 h, respectively.

For `CC1(C)N(O)C(C(=O)O)=[N+]([O-])C1(C)C`, the inhibition in data set [2] is 34.3%; in data set [3] it was 1.7%; in data set [5] it was 25%. In addition, the Time is 18 h in data set [7], 2 h in [8] and 2.5 h in data set [9].

For `CC1(C)N(O)C(c2cccnc2)=[N+]([O-])C1(C)C`, the inhibition was determined as 48.6% in [2], 1.7% in data set [3] and 16.6% in data set [5]. Also, the Time in data set [7] worked out at 30 h; in data set [8] it was 15 h; in data set [9] it was 18 h.

In the case of `CC(C)[C@H](NC(=O)[C@H](CC(=O)O)NC(=O)CNC(=O)[C@@H](N)CCCNC(=N)NC(=O)COc1ccc(C2=[N+]([O-])C(C)(C)C(C)(C)N2O)cc1)C(=O)O` (H-R(X2)GDV-OH), the EC50 in [1] was 93 µM; in data set [4], 32.8 µM; in [6], 102 µM. In addition, the figures for the inhibition in data set [2], in data set [3] and in [5] were 96.6%, 26.2% and 72.8%, respectively. In data set [10], the dry thrombus weight amounted to 4.18 mg. In addition, the “inhibition (INH)” value in data set [11] is listed as 19.88%; in data set [12] it was 39.6%; in [13], 16.38%; in [14], 32.8%; in data set [15], 50.2%; in data set [16] it was 50.26%. In [17], the Activity is given as 26.11 mg.

Turning to `CC1(C)N(O)C(c2ccco2)=[N+]([O-])C1(C)C`, the inhibition in data set [2] was determined as 44.4%; in data set [3], 1.6%; in data set [5], 20.2%. Besides, the Time was 30 h in [7], 15 h in [8] and 18 h in data set [9].

As to `CC(C)(C)OC(=O)N[C@@H](CCC(=O)NCCOc1ccc(C2=[N+]([O-])C(C)(C)C(C)(C)N2O)cc1)C(=O)O`, the concentration for a half-maximal effect (EC50) in data set [1] is 42.7 µM; in [4] it was 49.9 µM; in data set [6], 59 µM. The results for the inhibition in [2], in [3] and in [5] were 96.9%, 26% and 72.4%, respectively.

On to `COC(=O)[C@@H](N)CC(=O)NCCOc1ccc(C2=[N+]([O-])C(C)(C)C(C)(C)N2O)cc1`, for which the EC50 worked out at 39 µM in [1], 47.8 µM in data set [4] and 55.6 µM in [6]. Besides, the inhibition came to 99.1% in [2], 29.2% in [3] and 76% in data set [5].

In the case of `CC1(C)N(O)C(c2ccc(OCC(=O)N[C@@H](CCCCN)C(=O)O)cc2)=[N+]([O-])C1(C)C`, the concentration giving a half-maximal response (EC50) in data set [1] was 90.6 µM; in data set [4] it was 30.1 µM; in data set [6] it was 99.1 µM. The inhibition in data set [2] was 98.9%; in data set [3] it was 28.7%; in data set [5] it was 74%.

`CC(C)[C@H](NC(=O)[C@H](CC(=O)O)NC(=O)CNC(=O)[C@@H](N)CCCNC(=N)N)C(=O)O` (H-RGDV-OH): the results for the inhibition in [2], in [3] and in [5] were 10.5%, 5.3% and 7.6%, respectively. Besides, the dry thrombus weight in data set [10] is listed as 4.43 mg. Also, the “inhibition (INH)” value in [11] turned out to be 20.01%; in [12], 33.41%; in data set [13], 12.65%; in [14], 34.84%; in data set [15], 49.78%; in data set [16], 52.07%. In addition, in data set [17], the Activity is reported as 28.6 mg.

Take `CC(C)(C)OC(=O)N[C@@H](CCCCNC(=O)COc1ccc(C2=[N+]([O-])C(C)(C)C(C)(C)N2O)cc1)C(=O)O`: the results for the concentration for a half-maximal effect (EC50) in data set [1], in [4] and in data set [6] were 89.9 µM, 29.3 µM and 97.7 µM, respectively. Also, the inhibition in [2] came to 97.9%; in data set [3], 28%; in [5], 72.7%.

Consider `CC1(C)N(O)C=[N+]([O-])C1(C)C`, for which the figures for the inhibition in data set [2], in [3] and in data set [5] were 31.2%, 1.7% and 8.6%, respectively. Further, the results for the Time in [7], in [8] and in [9] were 18 h, 2 h and 2.5 h, respectively.

As for `CC1(C)N(O)C(c2ccc(OCCNC(=O)C[C@H](N)C(=O)O)cc2)=[N+]([O-])C1(C)C`, the half-maximal effective concentration (EC50) was found to be 42.3 µM in data set [1], 48.6 µM in data set [4] and 58.2 µM in [6]. Further, the inhibition in data set [2] stood at 97.5%; in data set [3], 26.7%; in [5] it was 72.8%.

`CC1(C)N(O)C(c2ccc(OCC(=O)N[C@@H](CCCNC(=N)N)C(=O)O)cc2)=[N+]([O-])C1(C)C`: the figures for the concentration for a half-maximal effect (EC50) in data set [1], in data set [4] and in [6] were 92.9 µM, 32.1 µM and 101 µM, respectively. For the same compound, the inhibition came to 15.9% in data set [2], 7.8% in data set [3] and 10.7% in data set [5].

With `CC1(C)N(O)C(c2ccccc2)=[N+]([O-])C1(C)C`, the inhibition stood at 81.9% in [2], 9.8% in [3] and 62.7% in data set [5]. Besides, the Time in [7], in data set [8] and in data set [9] was more than 200 h in each case.

Regarding `CC1(C)N(O)C(c2ccc(OCCNC(=O)CC[C@H](N)C(=O)N[C@@H](CS)C(=O)NCC(=O)O)cc2)=[N+]([O-])C1(C)C`, the half-maximal effective concentration (EC50) in data set [1] was determined as 37.8 µM; in data set [4], 47 µM; in data set [6], 54.9 µM.

Take `CC1(C)N(O)C(c2ccc(OCCNC(=O)CC[C@H](N)C(=O)O)cc2)=[N+]([O-])C1(C)C`: the EC50 stood at 41.8 µM in data set [1], 49.6 µM in [4] and 58.1 µM in [6]. For the same compound, the inhibition in data set [2] stood at 97.1%; in data set [3] it was 26.2%; in data set [5], 72.4%.

With `N=C(N)NCCC[C@H](N)C(=O)NCC(=O)N[C@@H](CC(=O)O)C(=O)N[C@@H](CO)C(=O)O`, the inhibition in data set [2] is 8.9%; in [3], 2.9%; in [5] it was 4.3%. In addition, the dry thrombus weight in data set [10] is reported as 4.22 mg. Also, the “inhibition (INH)” value was found to be 22.03% in data set [11]; 39.62% in data set [12]; 16.6% in data set [13]; 36.47% in data set [14]; 51.5% in [15]; 53.69% in data set [16]. Moreover, the Activity in data set [17] came to 27.9 mg.

Turning to `CC1(C)N(O)C(c2ccc(OCCNC(=O)CC[C@H](N)C(=O)N[C@H](CS)C(=O)NCC(=O)O)cc2)=[N+]([O-])C1(C)C`, the values for the inhibition in data set [2], in data set [3] and in [5] were 97.3%, 25.9% and 72.2%, respectively.
